Measurements: ChEMBL document CHEMBL1157072 (Bioorg Med Chem, 2010)
In brackets after ≈: the same amount, converted by molar mass. Activity calls are given as the source filed them. No cut-off for these calls is given here.

What was measured:
Staphylococcus aureus [1] = assay: Downregulation of ribH gene expression in MBX-1090-resistant Staphylococcus aureus isolate d20A1 at 0.8 ug/ml by RT-PCR analysis relative to wild type; assay type: functional
Staphylococcus aureus [2] = assay: Antibacterial activity against Staphylococcus aureus NCTC 8325 carrying expression vector pG154 after 16 to 20 hrs by broth microdilution method; assay type: functional
In short: (§1)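 Broth microdilution in cation-adjusted Mueller Hinton broth. Compounds were serially diluted twofold in DMSO at 50-fold final strength (2% DMSO final). The inoculum was 1 × 10^4 cells per well. Plates were incubated at 37 °C for 16–20 h, and growth was read as absorbance at 600 nm.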

[3] = Selectivity ratio of MIC for MBX-1090-resistant Staphylococcus aureus isolate d20B1 to MIC for Staphylococcus aureus NCTC 8325; assay type: functional
In short: (§2)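 Ratio of resistant-mutant MIC to NCTC 8325 MIC. Both MICs came from broth microdilution in cation-adjusted MHB with 2% DMSO final and 1 × 10^4 cells per well, incubated at 37 °C for 16–20 h and read at 600 nm.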

Staphylococcus aureus [4] = assay: Downregulation of ribD gene expression in MBX-1090-resistant Staphylococcus aureus isolate d20A1 at 0.8 ug/ml by RT-PCR analysis relative to wild type; assay type: functional
Staphylococcus aureus [5] = assay: Antibacterial activity against Staphylococcus aureus NCTC 8325 harboring genetic deletion of mepRA gene after 16 to 20 hrs by broth microdilution method; assay type: functional; in short: as §1
Staphylococcus aureus [6] = assay: Upregulation of mepB gene expression in MBX-1090-resistant Staphylococcus aureus isolate d20A1 at 0.8 ug/ml by RT-PCR analysis relative to wild type; assay type: functional
Staphylococcus aureus [7] = assay: Antibacterial activity against Staphylococcus aureus NCTC 8325 carrying expression vector pG154 with mepA gene after 16 to 20 hrs by broth microdilution method; assay type: functional; in short: as §1
Staphylococcus aureus [8] = assay: Upregulation of conventional hypothetical protein mRNA expression in MBX-1090-resistant Staphylococcus aureus isolate d20A1 at 0.8 ug/ml by RT-PCR analysis relative to wild type; assay type: functional
Staphylococcus aureus [9] = assay: Upregulation of mepA gene expression in MBX-1090-resistant Staphylococcus aureus isolate d20A1 at 0.8 ug/ml by RT-PCR analysis relative to wild type; assay type: functional
[10] = Selectivity ratio of MIC for MBX-1090-resistant Staphylococcus aureus isolate d20A1 to MIC for Staphylococcus aureus NCTC 8325; assay type: functional; in short: as §2
Staphylococcus aureus [11] = assay: Induction of mepA gene expression in Staphylococcus aureus NCTC 8325 at 0.8 ug/ml by RT-PCR analysis; assay type: functional, organism-based
In short: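 NCTC 8325 diluted 1/200 in TSB and grown at 37 °C (250 rpm) to OD600 0.3. 5 ml aliquots exposed 3 h to compound or DMSO (2% final), triplicate cultures pooled. RNA was DNase-treated and 1 µg primed with random hexamers for cDNA, with a no-RT control. mepA signal normalized to rho, untreated set to 1. Mean of three experiments ± SD.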

Staphylococcus aureus [12] = assay: Induction of mepR gene expression in Staphylococcus aureus NCTC 8325 at 0.8 ug/ml by RT-PCR analysis; assay type: functional, organism-based
Staphylococcus aureus [13] = assay: Antibacterial activity against Staphylococcus aureus NCTC 8325 harboring genetic deletion of mepR gene after 16 to 20 hrs by broth microdilution method; assay type: functional; in short: as §1
Staphylococcus aureus [14] = assay: microbe, parasite or virus in culture; conditions: isolate d20A1
Staphylococcus aureus [15] = assay: Antibacterial activity against Staphylococcus aureus NCTC 8325 harboring genetic deletion of mepRA gene and carrying expression vector pG154 after 16 to 20 hrs by broth microdilution method in presence of anhydrous tetracycline; assay type: functional
In short: (§3)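 Broth microdilution in cation-adjusted MHB containing anhydrous tetracycline at 100 ng/ml final to induce the pG154 expression vector. Twofold DMSO compound dilutions were used (2% DMSO final) with 1 × 10^4 cells per well. Incubation was 37 °C for 16–20 h, and absorbance was read at 600 nm.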

Staphylococcus aureus [16] = assay: Antibacterial activity against Staphylococcus aureus NCTC 8325 carrying shuttle vector pMC-SK after 16 to 20 hrs by broth microdilution method; assay type: functional; in short: as §1
Staphylococcus aureus [17] = assay: Antibacterial activity against MBX-1090-resistant Staphylococcus aureus isolate d20A1 carrying shuttle vector pMC-SK with mepR gene after 16 to 20 hrs by broth microdilution method; assay type: functional; in short: as §1
Staphylococcus aureus [18] = assay: Upregulation of mepR gene expression in MBX-1090-resistant Staphylococcus aureus isolate d20A1 at 0.8 ug/ml by RT-PCR analysis relative to wild type; assay type: functional
Staphylococcus aureus [19] = assay: Downregulation of ribE gene expression in MBX-1090-resistant Staphylococcus aureus isolate d20A1 at 0.8 ug/ml by RT-PCR analysis relative to wild type; assay type: functional
Staphylococcus aureus [20] = assay: Antibacterial activity against MBX-1090-resistant Staphylococcus aureus isolate d20A1 carrying shuttle vector pMC-SK after 16 to 20 hrs by broth microdilution method; assay type: functional; in short: as §1
Staphylococcus aureus [21] = assay: Antibacterial activity against Staphylococcus aureus NCTC 8325 harboring genetic deletion of mepRA gene and carrying expression vector pG154 with mepA gene after 16 to 20 hrs by broth microdilution method in presence of anhydrous tetracycline; assay type: functional; in short: as §3
Staphylococcus aureus [22] = assay: Downregulation of ribA gene expression in MBX-1090-resistant Staphylococcus aureus isolate d20A1 at 0.8 ug/ml by RT-PCR analysis relative to wild type; assay type: functional
Staphylococcus aureus [23] = assay: Antibacterial activity against Staphylococcus aureus NCTC 8325 carrying expression vector pG154 after 16 to 20 hrs by broth microdilution method in presence of anhydrous tetracycline; assay type: functional; in short: as §3
Staphylococcus aureus [24] = assay: Antibacterial activity against Staphylococcus aureus NCTC 8325 after 16 to 20 hrs by broth microdilution method in presence of efflux pump inhibitor reserpine; assay type: functional
In short: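 Broth microdilution in cation-adjusted MHB with reserpine at 20 µg/ml final in the medium as efflux inhibitor. Twofold DMSO dilutions were made (2% DMSO final) with 1 × 10^4 cells per well. Incubation was 37 °C for 16–20 h, with growth read at 600 nm.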

Staphylococcus aureus [25] = assay: Antibacterial activity against Staphylococcus aureus NCTC 8325 carrying expression vector pG154 with mepA gene after 16 to 20 hrs by broth microdilution method in presence of anhydrous tetracycline; assay type: functional; in short: as §3
[26] = Selectivity ratio of MIC for MBX-1090-resistant Staphylococcus aureus isolate d20C1 to MIC for Staphylococcus aureus NCTC 8325; assay type: functional; in short: as §2
Staphylococcus aureus [27] = assay: Antibacterial activity against Staphylococcus aureus NCTC 8325 harboring genetic deletion of mepRA gene and carrying expression vector pG154 with mepA gene after 16 to 20 hrs by broth microdilution method; assay type: functional; in short: as §1
Staphylococcus aureus [28] = assay: Antibacterial activity against Staphylococcus aureus NCTC 8325 harboring genetic deletion of mepRA gene and carrying expression vector pG154 after 16 to 20 hrs by broth microdilution method; assay type: functional; in short: as §1
[29] = Dissociation constant, pKa of the compound; assay type: physicochemical
Staphylococcus aureus [30] = assay: Antibacterial activity against Staphylococcus aureus NCTC 8325 after 16 to 20 hrs by broth microdilution method; assay type: functional; in short: as §1
Staphylococcus aureus [31] = assay: Antibacterial activity against Staphylococcus aureus NCTC 8325 carrying shuttle vector pMC-SK with mepR gene after 16 to 20 hrs by broth microdilution method; assay type: functional; in short: as §1
Staphylococcus aureus [32] = assay: Downregulation of protein A gene expression in MBX-1090-resistant Staphylococcus aureus isolate d20A1 at 0.8 ug/ml by RT-PCR analysis relative to wild type; assay type: functional
Staphylococcus aureus [33] = assay: Upregulation of conventional hypothetical protein mRNA expression in MBX-1090-resistant Staphylococcus aureus isolate d20A1 at 50 ug/ml by RT-PCR analysis relative to wild type; assay type: functional
Staphylococcus aureus [34] = assay: Downregulation of ribA gene expression in MBX-1090-resistant Staphylococcus aureus isolate d20A1 at 50 ug/ml by RT-PCR analysis relative to wild type; assay type: functional
Staphylococcus aureus [35] = assay: Upregulation of mepB gene expression in MBX-1090-resistant Staphylococcus aureus isolate d20A1 at 50 ug/ml by RT-PCR analysis relative to wild type; assay type: functional
Staphylococcus aureus [36] = assay: Upregulation of mepA gene expression in MBX-1090-resistant Staphylococcus aureus isolate d20A1 at 50 ug/ml by RT-PCR analysis relative to wild type; assay type: functional
Staphylococcus aureus [37] = assay: Modulation of protein A gene expression in MBX-1090-resistant Staphylococcus aureus isolate d20A1 at 50 ug/ml by RT-PCR analysis relative to wild type; assay type: functional
Staphylococcus aureus [38] = assay: Downregulation of ribD gene expression in MBX-1090-resistant Staphylococcus aureus isolate d20A1 at 50 ug/ml by RT-PCR analysis relative to wild type; assay type: functional
Staphylococcus aureus [39] = assay: Upregulation of mepR gene expression in MBX-1090-resistant Staphylococcus aureus isolate d20A1 at 50 ug/ml by RT-PCR analysis relative to wild type; assay type: functional
Staphylococcus aureus [40] = assay: Downregulation of ribE gene expression in MBX-1090-resistant Staphylococcus aureus isolate d20A1 at 50 ug/ml by RT-PCR analysis relative to wild type; assay type: functional
Staphylococcus aureus [41] = assay: Downregulation of ribH gene expression in MBX-1090-resistant Staphylococcus aureus isolate d20A1 at 50 ug/ml by RT-PCR analysis relative to wild type; assay type: functional

SMILES	MIC (Staphylococcus aureus [2]) [µg/mL]	MIC (Staphylococcus aureus [5]) [µg/mL]	MIC (Staphylococcus aureus [7]) [µg/mL]	Selectivity ratio [10]	MIC (Staphylococcus aureus [13]) [µg/mL]	MIC (Staphylococcus aureus [14]) [µg/mL]	MIC (Staphylococcus aureus [15]) [µg/mL]	MIC (Staphylococcus aureus [21]) [µg/mL]	MIC (Staphylococcus aureus [23]) [µg/mL]	MIC (Staphylococcus aureus [24]) [µg/mL]	MIC (Staphylococcus aureus [25]) [µg/mL]	MIC (Staphylococcus aureus [27]) [µg/mL]	MIC (Staphylococcus aureus [28]) [µg/mL]	MIC (Staphylococcus aureus [30]) [µg/mL]	also measured
C(=C\c1cc2ccc(C3=NCCN3)cc2[nH]1)/c1cc2ccc(C3=NCCN3)cc2[nH]1	1 (≈ 2.53 µM)	1 (≈ 2.53 µM)	1 (≈ 2.53 µM)	8	4 (≈ 10.1 µM)	8 (≈ 20.3 µM)	1	4	1	0.5	8	1 (≈ 2.53 µM)	1 (≈ 2.53 µM)	1 (≈ 2.53 µM)	fold change (FC) (Staphylococcus aureus [1]): 1.9; Selectivity ratio [3]: 8; fold change (FC) (Staphylococcus aureus [4]): 1.4; fold change (FC) (Staphylococcus aureus [6]): 1; fold change (FC) (Staphylococcus aureus [8]): 15.3; fold change (FC) (Staphylococcus aureus [9]): 2; Activity (Staphylococcus aureus [11]): inactive; Activity (Staphylococcus aureus [12]): inactive; MIC (Staphylococcus aureus [16]): 1 µg/mL (≈ 2.53 µM); MIC (Staphylococcus aureus [17]): 1 µg/mL (≈ 2.53 µM); fold change (FC) (Staphylococcus aureus [18]): 1.7; fold change (FC) (Staphylococcus aureus [19]): 2.6; MIC (Staphylococcus aureus [20]): 8 µg/mL (≈ 20.3 µM); fold change (FC) (Staphylococcus aureus [22]): 3; Selectivity ratio [26]: 8; pKa [29]: 9.6; MIC (Staphylococcus aureus [31]): 1 µg/mL (≈ 2.53 µM); fold change (FC) (Staphylococcus aureus [32]): 3.1
Cn1cc(NC(=O)c2cc(NC(=O)c3cc(NC=O)cn3C)cn2C)cc1C(=O)NCCC(=N)N [STALLIMYCIN]	50 (≈ 104 µM)	100 (≈ 208 µM)	50 (≈ 104 µM)	4	100 (≈ 208 µM)	200 (≈ 415 µM)	50	50	50	50	50	50 (≈ 104 µM)	50 (≈ 104 µM)	50 (≈ 104 µM)	fold change (FC) (Staphylococcus aureus [33]): 14.2; fold change (FC) (Staphylococcus aureus [34]): 1.9; fold change (FC) (Staphylococcus aureus [35]): 25.5; fold change (FC) (Staphylococcus aureus [36]): 72.6; fold change (FC) (Staphylococcus aureus [37]): 2; fold change (FC) (Staphylococcus aureus [38]): 1.6; fold change (FC) (Staphylococcus aureus [39]): 39.2; fold change (FC) (Staphylococcus aureus [40]): 1.5; fold change (FC) (Staphylococcus aureus [41]): 2.7
